According to ChEMBL document CHEMBL3877308, “Design, synthesis and in vitro biological evaluation of oligopeptides targeting E. coli type I signal peptidase (LepB)” (Bioorg Med Chem, 2017):
Values after ≈ are worked out from the molar mass of the structure shown.

Experiments:
Pseudomonas aeruginosa [1] = test: Antibacterial activity against wild type Pseudomonas aeruginosa PAO1 after 16 to 20 hrs by broth microdilution assay; format: functional
Summary of the method: (§1)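 MIC by broth microdilution in cation-adjusted Mueller-Hinton II medium, following EUCAST and CLSI guidelines; panel of Gram-negative strains plus S. aureus ATCC 29213.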

[2] = target: Signal peptidase I (Escherichia coli K-12) (UniProt P00803); test: (§2) Inhibition of full length Escherichia coli His6-tagged LepB expressed in Escherichia coli C43(DE3) assessed as residual activity at 50 uM using dabcyl-VEVGGTATAGAFSRPGLE-(EDANS) as substrate preincubated for 10 mins followed by substrate addition measured for 2 hrs by FRET assay relative to control
Chain of Signal peptidase I (Escherichia coli K-12) (P00803 whole entry): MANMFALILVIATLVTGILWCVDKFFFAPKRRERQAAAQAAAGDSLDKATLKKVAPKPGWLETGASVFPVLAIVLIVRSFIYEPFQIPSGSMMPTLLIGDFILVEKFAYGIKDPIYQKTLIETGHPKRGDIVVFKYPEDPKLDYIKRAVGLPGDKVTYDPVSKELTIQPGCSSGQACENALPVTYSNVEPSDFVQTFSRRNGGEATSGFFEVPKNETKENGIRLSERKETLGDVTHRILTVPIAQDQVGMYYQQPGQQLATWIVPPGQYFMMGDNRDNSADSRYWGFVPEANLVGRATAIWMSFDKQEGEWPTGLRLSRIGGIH
Summary of the method: (§3)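 Enzyme came from the membrane fraction, extracted with 1% reduced Triton X-100 and purified by metal-chelation chromatography in 0.5% detergent. FRET pair was dabcyl acceptor and EDANS donor. EcLepB (final about 50 nM) was pre-incubated with compound 10 min at 22 °C. Reaction was then run with 8 µM substrate, following the linear fluorescence increase at 22 °C for 2 h.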

[3] = target: Signal peptidase I (Escherichia coli K-12) (UniProt P00803); test: as §2, with “0.0488” for “50”; summary of the method: as §3
[4] = target: Signal peptidase I (Escherichia coli K-12) (UniProt P00803); test: as §2, with “0.0977” for “50”; summary of the method: as §3
[5] = target: Signal peptidase I (Escherichia coli K-12) (UniProt P00803); test: as §2, with “3.13” for “50”; summary of the method: as §3
Pseudomonas aeruginosa [6] = test: Antibacterial activity against wild type Pseudomonas aeruginosa PAO750 harboring efflux defective mutant after 16 to 20 hrs by broth microdilution assay; format: functional
Summary of the method: (§4)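 Broth microdilution MIC in cation-adjusted Mueller-Hinton II medium, following EUCAST and CLSI guidelines; tested on a panel of Gram-negative strains plus S. aureus ATCC 29213 (wild-type).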

[7] = target: Signal peptidase I (Escherichia coli K-12) (UniProt P00803); test: Inhibition of full length Escherichia coli His6-tagged LepB expressed in Escherichia coli C43(DE3) at 100 uM using dabcyl-VEVGGTATAGAFSRPGLE-(EDANS) as substrate preincubated for 10 mins followed by substrate addition measured for 2 hrs by FRET assay relative to control; summary of the method: as §3
[8] = target: Signal peptidase I (Escherichia coli K-12) (UniProt P00803); test: as §2, with “12.5” for “50”; summary of the method: as §3
[9] = target: Signal peptidase I (Escherichia coli K-12) (UniProt P00803); test: Inhibition of full length Escherichia coli His6-tagged LepB expressed in Escherichia coli C43(DE3) assessed as residual activity at 100 uM using dabcyl-VEVGGTATAGAFSRPGLE-(EDANS) as substrate preincubated for 10 mins followed by substrate addition measured for 2 hrs by FRET assay relative to control; summary of the method: as §3
[10] = target: Signal peptidase I (Escherichia coli K-12) (UniProt P00803); test: as §2, with “0.195” for “50”; summary of the method: as §3
[11] = target: Signal peptidase I (Escherichia coli K-12) (UniProt P00803); test: as §2, with “1.56” for “50”; summary of the method: as §3
Klebsiella pneumoniae = test: Antibacterial activity against wild type Klebsiella pneumoniae […] after 16 to 20 hrs by broth microdilution assay; format: functional; summary of the method: as §1
[12] = target: Signal peptidase I (Escherichia coli K-12) (UniProt P00803); test: as §2, with “6.25” for “50”; summary of the method: as §3
[13] = target: Signal peptidase I (Escherichia coli K-12) (UniProt P00803); test: Inhibition of full length Escherichia coli His6-tagged LepB expressed in Escherichia coli C43(DE3) assessed as residual activity at 25 uM using dabcyl-VEVGGTATAGAFSRPGLE-(EDANS) as substrate preincubated for 10 mins followed by substrate addition measured for 2 hrs by FRET assay relative to control; summary of the method: as §3
Escherichia coli [14] = test: Antibacterial activity against wild type Escherichia coli ATCC 25922 after 16 to 20 hrs by broth microdilution assay; format: functional; summary of the method: as §1
[15] = target: Signal peptidase I (Escherichia coli K-12) (UniProt P00803); test: as §2, with “0.0244” for “50”; summary of the method: as §3
[16] = target: Signal peptidase I (Escherichia coli K-12) (UniProt P00803); test: as §2, with “0.391” for “50”; summary of the method: as §3
Escherichia coli [17] = test: Antibacterial activity against Escherichia coli CH3130 harboring tolC deletion mutant after 16 to 20 hrs by broth microdilution assay; format: functional; summary of the method: as §4
Escherichia coli [18] = test: Antibacterial activity against Escherichia coli D22 harboring lpxC mutant after 16 to 20 hrs by broth microdilution assay; format: functional; summary of the method: as §4
Acinetobacter baumannii = test: Antibacterial activity against wild type Acinetobacter baumannii ATCC 19606 after 16 to 20 hrs by broth microdilution assay; format: functional; summary of the method: as §1
[19] = target: Signal peptidase I (Escherichia coli K-12) (UniProt P00803); test: as §2, with “0.781” for “50”; summary of the method: as §3
Staphylococcus aureus = test: Antibacterial activity against wild type Staphylococcus aureus ATCC 29213 after 16 to 20 hrs by broth microdilution assay; format: functional; summary of the method: as §1
Signal peptidase I = Signal peptidase I (Escherichia coli K-12, UniProt P00803); test: Inhibition of full length Escherichia coli His6-tagged LepB expressed in Escherichia coli C43(DE3) using dabcyl-VEVGGTATAGAFSRPGLE-(EDANS) as substrate preincubated for 10 mins followed by substrate addition measured for 2 hrs by FRET assay
Chain of Signal peptidase I (P00803 whole entry): as above
Summary of the method: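 Enzyme extracted from the membrane fraction with 1% reduced Triton X-100 and purified by metal-chelation chromatography in 0.5% detergent. Enzyme (final ~50 nM) was pre-incubated with compound for 10 min at 22 °C. The linear rise in EDANS donor fluorescence (dabcyl acceptor) was then followed at 22 °C for 2 h. IC50 came from non-linear regression of sigmoidal rate-versus-concentration curves.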

[20] = Cytotoxicity against human HepG2 cells assessed as reduction in cell viability after 72 hrs by fluorescein diacetate dye based fluorometric microculture assay; format: toxicity
Summary of the method: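 FMCA on HepG2 cells read at 72 h. Survival index (%) is fluorescence in test wells as percent of control cultures, with blank values subtracted. IC50 was obtained by non-linear regression of log concentration-effect curves.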

[21] = target: Signal peptidase I (Escherichia coli K-12) (UniProt P00803); test: as §2, with “0.078” for “50”; summary of the method: as §3
[22] = Hemolytic activity against human RBC at 100 uM after 45 mins by spectrophotometric method relative to control; format: ADME, cell-based, Erythrocyte; conditions: red blood cells (RBC), read-out: Activity
Summary of the method: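 Hemolysis was tested using red blood cells from heparinized human blood.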

[23] = target: Signal peptidase I (Escherichia coli K-12) (UniProt P00803); test: (§5) Inhibition of full length Escherichia coli His6-tagged LepB expressed in Escherichia coli C43(DE3) assessed as residual activity at 10 uM using dabcyl-VEVGGTATAGAFSRPGLE-(EDANS) as substrate preincubated for 10 mins followed by substrate addition measured for 2 hrs by FRET assay relative to control; summary of the method: as §3
[24] = target: Signal peptidase I (Escherichia coli K-12) (UniProt P00803); test: as §5, with “at 0.156” for “at 10”; summary of the method: as §3
[25] = target: Signal peptidase I (Escherichia coli K-12) (UniProt P00803); test: as §5, with “at 0.039” for “at 10”; summary of the method: as §3
[26] = target: Signal peptidase I (Escherichia coli K-12) (UniProt P00803); test: Inhibition of full length Escherichia coli His6-tagged LepB expressed in Escherichia coli C43(DE3) assessed as residual activity at 5 uM using dabcyl-VEVGGTATAGAFSRPGLE-(EDANS) as substrate preincubated for 10 mins followed by substrate addition measured for 2 hrs by FRET assay relative to control; summary of the method: as §3
[27] = target: Signal peptidase I (Escherichia coli K-12) (UniProt P00803); test: as §5, with “at 0.01” for “at 10”; summary of the method: as §3
[28] = target: Signal peptidase I (Escherichia coli K-12) (UniProt P00803); test: as §5, with “at 0.02” for “at 10”; summary of the method: as §3
[29] = target: Signal peptidase I (Escherichia coli K-12) (UniProt P00803); test: as §5, with “at 0.005” for “at 10”; summary of the method: as §3
[30] = target: Signal peptidase I (Escherichia coli K-12) (UniProt P00803); test: Inhibition of full length Escherichia coli His6-tagged LepB expressed in Escherichia coli C43(DE3) assessed as residual activity at 2.5 uM using dabcyl-VEVGGTATAGAFSRPGLE-(EDANS) as substrate preincubated for 10 mins followed by substrate addition measured for 2 hrs by FRET assay relative to control; summary of the method: as §3
[31] = target: Signal peptidase I (Escherichia coli K-12) (UniProt P00803); test: as §5, with “at 0.002” for “at 10”; summary of the method: as §3
[32] = target: Signal peptidase I (Escherichia coli K-12) (UniProt P00803); test: as §5, with “at 0.001” for “at 10”; summary of the method: as §3
[33] = target: Signal peptidase I (Escherichia coli K-12) (UniProt P00803); test: as §5, with “at 1.25” for “at 10”; summary of the method: as §3
[34] = target: Signal peptidase I (Escherichia coli K-12) (UniProt P00803); test: as §5, with “at 0.0005” for “at 10”; summary of the method: as §3
[35] = target: Signal peptidase I (Escherichia coli K-12) (UniProt P00803); test: as §5, with “at 0.313” for “at 10”; summary of the method: as §3
[36] = target: Signal peptidase I (Escherichia coli K-12) (UniProt P00803); test: as §5, with “at 0.625” for “at 10”; summary of the method: as §3
[37] = target: Signal peptidase I (Escherichia coli K-12) (UniProt P00803); test: Potency index, ratio of decanoyl-PTANA-CHO IC50 to compound IC50 for full length Escherichia coli His6-tagged LepB expressed in Escherichia coli C43(DE3)

SMILES | MIC (Pseudomonas aeruginosa [1]) [µg/mL] | MIC (Pseudomonas aeruginosa [6]) [µg/mL] | inhibition [7] [%] | MIC (Klebsiella pneumoniae) [µg/mL] | MIC (Escherichia coli [14]) [µg/mL] | MIC (Escherichia coli [17]) [µg/mL] | MIC (Escherichia coli [18]) [µg/mL] | MIC (Acinetobacter baumannii) [µg/mL] | MIC (Staphylococcus aureus) [µg/mL] | IC50 (Signal peptidase I) [nM] | IC50 at 72 h [20] [µM] | Activity [21] [%] | hemolysis at 0.75 h, 100 µM [22] [%] | Activity [23] [%] | Activity [24] [%] | Activity [25] [%] | Activity [26] [%] | Activity [27] [%] | Activity [28] [%] | Activity [30] [%] | also measured
CC(O)[C@H](NC(=O)[C@@H]1CCCN1)C(=O)N[C@@H](C)C(=O)N[C@@H](CC(N)=O)C(=O)N[C@@H](C)B1O[C@@H]2C[C@@H]3C[C@@H](C3(C)C)[C@]2(C)O1 (single isomer, unassigned) | > 64 | > 64 | > 50 | > 64 | > 64 | > 64 | > 64 | > 64 | > 64 | 26000 | > 64 | – | – | – | – | – | – | – | – | – | Activity [2]: 35.6%; Activity [3]: 96.7%; Activity [4]: 96%; Activity [5]: 88.6%; Activity [8]: 67.2%; Activity [9]: 25.1%; Activity [10]: 95.4%; Activity [11]: 90.7%; Activity [12]: 85.8%; Activity [13]: 56.9%; Activity [15]: 92.7%; Activity [16]: 95%; Activity [19]: 95%
CCCCCCc1ccc(-c2ccc(C(=O)N3CC(CN)C[C@H]3C(=O)N[C@H](C(=O)N[C@@H](C)C(=O)N[C@@H](CC(N)=O)C(=O)N[C@@H](C)B(O)O)[C@H](C)O)cc2)cc1 (stereo partly drawn) | 64 (≈ 83.6 µM) | 4 (≈ 5.22 µM) | > 50 | 8 (≈ 10.4 µM) | 16 (≈ 20.9 µM) | 2 (≈ 2.61 µM) | 0.5 (≈ 0.653 µM) | 8 (≈ 10.4 µM) | 0.25 (≈ 0.326 µM) | 6 | 15.6 | 25.7 | 2.5 | 24.6 | 27.4 | 27.7 | 28.2 | 51.8 | 36.2 | 24.8 | Activity [29]: 60.1%; Activity [31]: 85.8%; Activity [32]: 86.8%; Activity [33]: 28.4%; Activity [34]: 88.8%; Activity [35]: 25.3%; Activity [36]: 25.1%
CCCCCCCCCC(=O)N1CCC[C@H]1C(=O)N[C@H](C(=O)N[C@@H](C)C(=O)N[C@@H](CC(N)=O)C(=O)N[C@@H](C)B1O[C@@H]2C[C@@H]3C[C@@H](C3(C)C)[C@]2(C)O1)[C@H](C)O | > 64 | > 64 | > 50 | > 64 | > 64 | > 64 | > 64 | > 64 | 32 (≈ 42.1 µM) | 48 | 7.8 | 36.4 | 0.4 | 0.084 | 29.6 | 47 | 10.6 | 84.2 | 66.8 | 17.2 | Activity [31]: 81.9%; Activity [32]: 84.5%; Activity [33]: 16.9%; Activity [34]: 82.6%; Activity [35]: 19.7%; Ratio IC50 [37]: 25; Activity [36]: 18.1%
